T cruzi inh – inhibitors of intracellular T. cruzi growth, primary screen, luminescence, NIH3T3 host cells; T. cruzi beta-gal in NIH3T3, 90 h; inhibition, % (test concentration not listed); 1.4% of 300,000 active; AID 1885, 2009;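 active means mean inhibition across valid replicates above about 55%, limit read from the data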;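 further: signal also drops with host cell toxicity which is not excluded here; 0% = plate median of DMSO wells and 100% = zero luminescence signal; higher percent means less beta-gal luminescence so fewer parasites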
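assay system = mouse NIH/3T3 fibroblasts infected with β-gal-expressing T. cruzi Tulahuen C4 | input = 5,000 NIH/3T3 host cells per well | buffer or medium = DMEM plus 2% FBS | timing = 3 h host attachment, then at least 90 h co-culture | measured by = GalScreen luminescence, 60 min | evaluation = luminescence reflecting intracellular parasite burden, expressed as percent inhibition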
HIF act – HIF pathway transcriptional activators, primary screen, cell-based, U2OS HRE-luciferase, luminescence | U2OS HRE-luciferase reporter; normalized: DMSO 0%, desferrioxamine 100% | activation, % at 7.5 µM (by protocol) | 0.32% of 300,000 active;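 active means mean activation of at least 10% of the iron chelator positive control signal, with at least half of replicates also reaching 10%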
HSF1 activator – HSF-1 activators, primary screen, NIH3T3-HGL cells, MG132 stress, luminescence, single point; NIH3T3-HGL HSF-1 luciferase reporter, 8 h; 100% = twice DMSO control signal; activation, % at 9 µM; 1.7% of 300,000 active;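 active means mean replicate activation of at least 50% with a set share of replicates each reaching 50%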;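 further: 0% = median of the neutral control wells and 100% = twice that signal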
Calb FLC – C. albicans growth inhibition with fluconazole, primary screen, CaCi-2 strain, Alamar Blue fluorescence; C. albicans CaCi-2 + fluconazole, 48 h; growth inhibition, % (test concentration not listed); 0.57% of 300,000 active; AID 1979, 2009;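 active means growth inhibition above about 58% in most replicates, limit read from the data, passing the limit was not always enough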;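 further: all wells also contain fluconazole at 8 µg/ml as a sub-toxic cotreatment; 0% = median of DMSO wells and 100% = median of geldanamycin control wells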
HSF1 inhib – HSF1 inhibitors in luciferase reporter cells, primary screen, cell-based, NIH3T3, luminescence | NIH3T3-HGL HSE-luciferase, MG132-induced, luminescence 8 h; stronger effect = lower value | activity change, negative = inhibition, % at 7.5 µM (by protocol) | 0.77% of 300,000 active | AID 2098, 2009;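 active means more than half of replicate wells show activity change below -50%, luminescence cut by over half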;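 further: luciferase reports HSF-1 transcriptional activity via heat shock element; 0% = median of DMSO wells and -100% = zero luminescence signal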
Active calls of the source: *. The list is not random: actives were taken first. Their share in the collection is about 4.4%.

Results for CNC(=O)CCN(Cc1ccco1)S(=O)(=O)c1ccc(OC)c(OC)c1 ?
T cruzi inh: -10.0; HIF act: 0.1; HSF1 activator: 8.4; Calb FLC: 7.8; HSF1 inhib: -5.3

How did COc1cccc(-n2nnnc2S(C)(=O)=O)c1 do in these assays?
T cruzi inh: 48.6; HIF act: -1.7; HSF1 activator: 325.1*; Calb FLC: 104.7*; HSF1 inhib: 256.1

What do the screens show for `O=c1c2ccccc2ncn1-c1ccc([N+](=O)[O-])cc1[N+](=O)[O-]`?
T cruzi inh: 63.1*; HIF act: 1.0; HSF1 activator: 5.2; HSF1 inhib: 2.8

What do the screens show for `C=CCN(CC=C)S(=O)(=O)c1ccc(C(=O)Nc2nnc(COC)o2)cc1`?
T cruzi inh: -26.5; HIF act: -0.2; HSF1 activator: 0.1; Calb FLC: 114.0*; HSF1 inhib: -8.7

Results for Cc1ccc(SCc2nc3ccccc3[nH]2)cc1 ?
T cruzi inh: -11.8; HIF act: 0.9; HSF1 activator: 89.8*; Calb FLC: 10.4; HSF1 inhib: 34.6

What do the screens show for `Cc1ccccc1N1CCN(Cc2c[nH]c3ccccc23)CC1`?
T cruzi inh: 60.2*; HSF1 activator: -11.4; Calb FLC: -18.2; HSF1 inhib: -6.3

How did O=C(Nc1cccc2ccccc12)NC1CCCCC1O (stereo not drawn) do in these assays?
T cruzi inh: -8.2; HIF act: 0.3; HSF1 activator: -1.3; Calb FLC: 3.8; HSF1 inhib: 0.5

Results for COc1ccc(C(=O)C(CN2CCCC2)c2ccccc2)cc1 (stereo not drawn) ?
T cruzi inh: 3.3; HIF act: -1.3; HSF1 activator: -1.5; Calb FLC: 79.7*; HSF1 inhib: 7.3

How did N#Cc1c(NC(=O)CSc2nnc(-c3ccccc3)o2)sc2c1CCCC2 do in these assays?
T cruzi inh: -1.8; HIF act: 0.8; HSF1 activator: 76.1*; Calb FLC: -10.4; HSF1 inhib: 52.4

What do the screens show for `O=C(CC(=O)NCc1ccccc1)NCc1ccccc1`?
T cruzi inh: -13.4; HIF act: 1.0; HSF1 activator: -3.1; Calb FLC: -2.8; HSF1 inhib: -5.8

What do the screens show for `O=S(=O)(/N=C(/Nc1cccc2ccccc12)c1ccccc1)c1ccc(F)cc1`?
T cruzi inh: 16.8; HIF act: 0.0; HSF1 activator: 51.8*; Calb FLC: 23.3; HSF1 inhib: 8.3

What do the screens show for `Cc1ccc2cc(CCNC(=O)c3cccs3)c(=O)[nH]c2c1C`?
T cruzi inh: 3.0; HIF act: 3.8; HSF1 activator: 58.4*; Calb FLC: 2.6; HSF1 inhib: 29.1

Results for CCOC(=O)N1CCN(C(=O)CCCn2nnnc2CN2CCC(C)CC2)CC1 ?
T cruzi inh: -18.8; HIF act: 0.1; HSF1 activator: -1.8; Calb FLC: 2.4; HSF1 inhib: -3.4

How did CN(C)S(=O)(=O)n1cc(/C=C(\NC(=O)c2ccccc2F)C(=O)NCCCN2CCOCC2)c2ccccc21 do in these assays?
T cruzi inh: 28.7; HIF act: -0.1; HSF1 activator: 0.3; Calb FLC: -9.7; HSF1 inhib: -6.6

How did COc1cc(C(C(=O)NC2CCCCC2)N(C(=O)c2cnccn2)c2ccccc2)cc(OC)c1OC (stereo not drawn) do in these assays?
T cruzi inh: 4.9; HIF act: 1.8; HSF1 activator: 2.4; Calb FLC: -5.8; HSF1 inhib: -0.9

How did COc1cc(O)oc1C=Nc1ccc(Cl)cc1 do in these assays?
T cruzi inh: -0.9; HIF act: 0.1; HSF1 activator: -3.9; Calb FLC: -3.3; HSF1 inhib: -0.9

How did CC(=O)Nc1ccc(S(=O)(=O)NC2(C(F)(F)F)C(=O)Nc3c2c(=O)[nH]c(=O)n3Cc2ccco2)cc1 (stereo not drawn) do in these assays?
T cruzi inh: 4.2; HIF act: 0.2; HSF1 activator: 0.4; Calb FLC: -12.2; HSF1 inhib: -9.9

How did COc1cc(/C=N/NC(=O)Cn2nc([N+](=O)[O-])cc2C)cc(Br)c1OCc1ccccc1 do in these assays?
T cruzi inh: 28.3; HIF act: 0.3; HSF1 activator: 39.5; Calb FLC: 0.3; HSF1 inhib: 7.7

Results for COc1cc(-n2nc(C)c3c2OC(N)=C(C#N)C3c2ccccc2)c(Cl)c(Br)c1O (stereo not drawn) ?
T cruzi inh: -7.3; HIF act: 0.4; HSF1 activator: 78.2*; Calb FLC: 17.7; HSF1 inhib: 52.5

Results for COC(=O)c1cc2c(ccn2-c2ccc(F)cc2)n1Cc1cccc(OC)c1 ?
T cruzi inh: 17.7; HIF act: -0.9; HSF1 activator: -10.8; Calb FLC: 1.7; HSF1 inhib: 8.2

How did CC(=O)c1cc(F)ccc1OCC(=O)N1CCCc2ccccc21 do in these assays?
T cruzi inh: -7.9; HIF act: 0.0; HSF1 activator: 10.9; Calb FLC: -5.2; HSF1 inhib: 8.7

How did Cc1ccc(C2CC(c3cccs3)=NN2C(=O)CCl)cc1 (stereo not drawn) do in these assays?
T cruzi inh: 59.0*; HIF act: 8.9; HSF1 activator: 11.3; Calb FLC: 3.4; HSF1 inhib: 8.0

What do the screens show for `O=C(CSc1ncc(-c2ccccc2)n1-c1ccccc1)NCc1ccco1`?
T cruzi inh: 21.6; HIF act: -0.2; HSF1 activator: -0.5; Calb FLC: 1.7; HSF1 inhib: 4.9

Results for CCOc1cccc(/C=C/c2ccc3cccc(O)c3n2)c1OC ?
T cruzi inh: 84.4*; HIF act: -10.3; HSF1 activator: 142.7*; Calb FLC: inconclusive; HSF1 inhib: 121.7

How did Cc1ccc(NC2c3ncccc3C(=O)N2Cc2cccs2)cc1 (stereo not drawn) do in these assays?
T cruzi inh: -0.2; HIF act: -0.1; HSF1 activator: 13.8; Calb FLC: -21.1; HSF1 inhib: 9.8

How did N/C(=N\OC(=O)c1ccc2ccccc2c1)c1ccncc1 do in these assays?
T cruzi inh: -2.2; HIF act: 0.8; HSF1 activator: 40.4; Calb FLC: 14.7; HSF1 inhib: 14.0

Results for COc1ccc(CNC(=O)NC(C)(C)c2cccc(C(C)(C)NC(=O)NCc3ccc(OC)cc3)c2)cc1 ?
T cruzi inh: -6.9; HIF act: -0.4; HSF1 activator: 6.0; Calb FLC: 8.5; HSF1 inhib: 10.9

How did Cc1cc(C)nc(SC2c3cccc4cccc(c34)C2NS(=O)(=O)c2ccccc2)n1 (stereo not drawn) do in these assays?
T cruzi inh: 56.8*; HIF act: 0.1; HSF1 activator: 38.8; Calb FLC: 10.8; HSF1 inhib: 11.6

How did O=C(NC1CCCC1)c1cc2cc(Br)ccc2o1 do in these assays?
T cruzi inh: -2.3; HIF act: 3.7; HSF1 activator: 60.3*; Calb FLC: 2.0; HSF1 inhib: 38.7

Results for COC(=O)c1cn(CCOc2ccc(C)cc2)c2ccccc12 ?
T cruzi inh: 29.8; HIF act: -0.6; HSF1 activator: 100.0*; Calb FLC: -9.8; HSF1 inhib: 45.2

Compound activity as filed in PubChem BioAssay.
